Experimental data taken from ChEMBL document CHEMBL3272270, “Potential antitumor agents. 23. 4'-(9-Acridinylamino)alkanesulfonanilide congeners bearing hydrophilic functionality” (J Med Chem, 1977).

Assays:
[1] = Retardation factor, Rm of the compound by reversed phase partition chromatography; type: physicochemical
Mus musculus = assay: Toxicity in sc implanted mouse L1210 cells allografted C3H/DBA2 F1 hybrid hybrid mouse assessed as optimum dose required to increase life span treated ip after 24 hrs after tumor inoculation and continued for 5 days; type: organism-based; conditions: in vivo
Procedure, shortened: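 10^5 L1210 cells implanted sc above the right axilla in 18.5-22.5-g C3H/DBA2 F1 hybrid mice. Ip dosing (0.2 mL per dose) ran daily for 5 days from 24 h. Dilution series at 0.18 log intervals, with the median dose set at the earlier ip L1210 optimum. Six mice per dose, one control group per six test groups. Tests were repeated until the highest dose was toxic and the lowest clearly suboptimal.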

L1210 [2] = assay: Antileukemic activity against sc implanted mouse L1210 cells in C3H/DBA2 F1 hybrid hybrid mouse assessed as increase life span treated ip after 24 hrs after tumor inoculation and continued for 5 days; type: functional
Procedure, shortened: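 10^5 L1210 cells implanted sc above the right axilla in 18.5-22.5-g C3H/DBA2 F1 hybrid mice. Drug given ip (0.2 mL) from 24 h for 5 days. Dilution series at 0.18 log intervals, centred on the optimum ip L1210 dose. Top dose had to show toxicity and lowest dose had to be suboptimal, otherwise the test was repeated. Read-out is life extension.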

L1210 [3] = assay: Antileukemic activity against ip implanted mouse L1210 cells in C3H/DBA2 F1 hybrid hybrid mouse assessed as increase life span treated ip after 24 hrs after tumor inoculation and continued for 5 days; type: functional
Procedure, shortened: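 10^5 L1210 cells implanted ip in 18.5-22.5-g C3H/DBA2 F1 hybrid mice. Drug given ip from 24 h after inoculation, continuing for 5 days, each dose in 0.2 mL. Dose levels spaced at 0.18 log intervals, six mice per dose, one control group per six test groups. Read-out is life extension; 50-day survivors counted as cures.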

[4] = Half life in mouse L1210 cells allografted C3H/DBA2 F1 hybrid hybrid mouse

half-life [4] [min]	Structure (SMILES)	Rm [1]	Activity (Mus musculus) [mg/kg]	ILS (L1210 [2]) [%]	ILS (L1210 [3]) [%]
	COC(=O)CCS(=O)(=O)Nc1ccc(Nc2c3ccccc3nc3ccccc23)cc1.Cl	0.57	> 500	>25	
	CN(C)C(=O)CCS(=O)(=O)Nc1ccc(Nc2c3ccccc3nc3ccccc23)cc1.Cl	0.17	150		63
	Cl.NC(=O)NCCS(=O)(=O)Nc1ccc(Nc2c3ccccc3nc3ccccc23)cc1	-0.21	200	>25	53
	Cl.NC(=O)N1CCN(c2ccc(Nc3c4ccccc4nc4ccccc34)cc2)CC1	-0.11	37		78
	CC(=O)NCCCS(=O)(=O)Nc1ccc(Nc2c3ccccc3nc3ccccc23)cc1.Cl	-0.01	> 500		26
	COc1ccc(Nc2c3ccccc3nc3cc([N+](=O)[O-])ccc23)cc1.Cl	0.49	90		33
	Cl.NC(=O)CCS(=O)(=O)Nc1ccc(Nc2c3ccccc3nc3ccccc23)cc1	-0.34	> 500		67
	COc1cc(NS(C)(=O)=O)ccc1Nc1c2ccccc2nc2c(C(=O)NCC(N)=O)cccc12.Cl	-0.54	62	41	105
	Cl.O=C(O)CCS(=O)(=O)Nc1ccc(Nc2c3ccccc3nc3ccccc23)cc1	0.1	350		>25
	CNC(=O)c1cccc2c(Nc3ccc(NS(C)(=O)=O)cc3OC)c3ccccc3nc12.Cl	0.06	8.3	59	166
	CC(=O)NCCS(=O)(=O)Nc1ccc(Nc2c3ccccc3nc3ccccc23)cc1.Cl	-0.06	50	>25	94
	Cl.O=C(Nc1ccc(Nc2c3ccccc3nc3ccccc23)cc1)OCC(O)CO (configuration not stated)	-0.06	25	>25	63
	CS(=O)(=O)NCCS(=O)(=O)Nc1ccc(Nc2c3ccccc3nc3ccccc23)cc1.Cl	-0.14	110		33
12	Nc1ccc(Nc2c3ccccc3nc3ccccc23)cc1				
	Cl.O=C1CCS(=O)(=O)N1c1ccc(Nc2c3ccccc3nc3ccccc23)cc1	0.13	200		33
	COc1cc(NS(C)(=O)=O)ccc1Nc1c2ccccc2nc2c(OCCO)cccc12.Cl	0.09	5	28	112
	Cl.O=C1CNC(=O)N1CCS(=O)(=O)Nc1ccc(Nc2c3ccccc3nc3ccccc23)cc1	-0.19	160	>25	51
	Br.CS(=O)(=O)N(CC(O)CO)c1ccc(Nc2c3ccccc3nc3ccccc23)cc1 (configuration not stated)	-0.03	65		>25
	Cc1cc(NS(C)(=O)=O)ccc1Nc1c2ccccc2nc2c(OCC(O)CO)cccc12.Cl (configuration not stated)	-0.03	100	41	110
	CNC(=O)Nc1ccc(Nc2c3ccccc3nc3ccccc23)c(OC)c1.Cl	0.51	50		72
	COc1cc(NS(C)(=O)=O)ccc1Nc1c2ccccc2nc2c(C(=O)N[C@H]3[C@@H](OC)O[C@H](CO)[C@@H](O)[C@@H]3O)cccc12.Cl	-0.57	180	49	100
	CC(=O)N1CCN(c2ccc(Nc3c4ccccc4nc4ccccc34)cc2)CC1.Cl	0.23	75		81
	COc1cc(NS(C)(=O)=O)ccc1Nc1c2ccc(I)cc2nc2c(OCC(O)CO)cccc12.Cl (configuration not stated)	0.06	62	>25	
	Br.CN1CCN(c2ccc(Nc3c4ccccc4nc4cc([N+](=O)[O-])ccc34)cc2)CC1	-0.78	60		>25

half-life [4] [min]	Structure (SMILES)	Rm [1]	Activity (Mus musculus) [mg/kg]	ILS (L1210 [2]) [%]	ILS (L1210 [3]) [%]
	CS(=O)(=O)Nc1ccc(Nc2c3ccccc3nc3ccccc23)cc1	0	45	28	107
	Br.COc1cc(NS(C)(=O)=O)ccc1Nc1c2ccccc2nc2cc(CCC(N)=O)ccc12	-0.25	125		58
	O=[N+]([O-])c1ccc2c(Nc3ccc(N4CCNCC4)cc3)c3ccccc3nc2c1	-0.81	15		>25
	CC(=O)N(C)CCS(=O)(=O)Nc1ccc(Nc2c3ccccc3nc3ccccc23)cc1.Cl	0.05	200		54
	COc1cc(NS(C)(=O)=O)ccc1Nc1c2ccccc2nc2c(C(=O)N[C@H]3[C@@H](OC)O[C@H](COC(C)=O)[C@@H](OC(C)=O)[C@@H]3OC(C)=O)cccc12.Cl	0.62	> 400		>25
	Br.COc1cc(NS(C)(=O)=O)ccc1Nc1c2ccccc2nc2c(CCC(N)=O)cccc12	-0.17	15	30	94
	COCCS(=O)(=O)Nc1ccc(Nc2c3ccccc3nc3ccccc23)cc1.Cl	0.21	280	25	79
	COc1cc(NS(C)(=O)=O)ccc1Nc1c2ccccc2nc2c(C(N)=O)cccc12.Cl	-0.27	25	36	140
	COc1cc(NS(C)(=O)=O)ccc1Nc1c2ccccc2nc2ccccc12 [AMSACRINE]	0.18	6.7	27	114
	CNC(=O)Nc1ccc(Nc2c3ccccc3nc3ccccc23)cc1	0.25	60	>25	112
	COc1ccc(Nc2c3ccccc3nc3cc(N)ccc23)cc1.Cl	0.31	15		66
	COC(=O)NCCS(=O)(=O)Nc1ccc(Nc2c3ccccc3nc3ccccc23)cc1.Cl	0.24	> 500		67
	Br.CN1CCN(c2ccc(Nc3c4ccccc4nc4ccccc34)cc2)CC1	-0.68	50		>25
	CC(CS(=O)(=O)Nc1ccc(Nc2c3ccccc3nc3ccccc23)cc1)C(N)=O.Cl (configuration not stated)	-0.11	50		>25
	CS(=O)(=O)N1CCN(c2ccc(Nc3c4ccccc4nc4ccccc34)cc2)CC1.Cl	0.21	200		69
	COC(=O)NNC(=O)Nc1ccc(Nc2c3ccccc3nc3ccccc23)cc1.Cl	-0.04	> 500		67
	Br.c1ccc2c(Nc3ccc(N4CCNCC4)cc3)c3ccccc3nc2c1	-0.8	15		>25
	CCOC(=O)NNc1ccc(Nc2c3ccccc3nc3ccccc23)cc1.Cl	0.41	25		67
	CCCS(=O)(=O)Nc1ccc(Nc2c3ccccc3nc3c(C(=O)N[C@H]4[C@@H](OC)O[C@H](CO)[C@@H](O)[C@@H]4O)cccc23)c(OC)c1.Cl	-0.1	400	51	180
	COc1cc(NS(C)(=O)=O)ccc1Nc1c2ccccc2nc2c(OCC(O)CO)cccc12.Cl (configuration not stated)	-0.09	17	43	123
	CCOC(=O)N1CCN(C(=O)Nc2ccc(Nc3c4ccccc4nc4ccccc34)cc2)CC1.Cl	0.59	50		29
	COc1cc(NS(C)(=O)=O)ccc1Nc1c2ccccc2nc2c(C(=O)NCC(O)CO)cccc12.Cl (configuration not stated)	-0.36	92		72
	COc1cc(NS(C)(=O)=O)ccc1Nc1c2ccccc2nc2c(C(=O)N(C)C)cccc12.Cl	0.09	15	61	84
